Laboratory results as given in ChEMBL document CHEMBL1141179 (J Med Chem, 2005).

Tests used:
Rattus norvegicus [1] = species on record: Rattus norvegicus; test: Relative potency of compound to inhibit growth hormone secretion in rat anterior pituitary cells; type: functional, Pituitary gland cell
Rattus norvegicus [2] = species on record: Rattus norvegicus; test: Relative potency of compound to inhibit glucagon secretion […]; type: functional
Rattus norvegicus [3] = species on record: Rattus norvegicus; test: Relative potency of compound to inhibit insulin secretion […]; type: functional
[4] = target: Somatostatin receptor type 5 (Homo sapiens, UniProt P35346); test: Inhibition of 125I-[Leu8,D-Trp22,Tyr25]SRIF-28 binding to human somatostatin receptor type 5
Chain of Somatostatin receptor type 5 (P35346 whole entry): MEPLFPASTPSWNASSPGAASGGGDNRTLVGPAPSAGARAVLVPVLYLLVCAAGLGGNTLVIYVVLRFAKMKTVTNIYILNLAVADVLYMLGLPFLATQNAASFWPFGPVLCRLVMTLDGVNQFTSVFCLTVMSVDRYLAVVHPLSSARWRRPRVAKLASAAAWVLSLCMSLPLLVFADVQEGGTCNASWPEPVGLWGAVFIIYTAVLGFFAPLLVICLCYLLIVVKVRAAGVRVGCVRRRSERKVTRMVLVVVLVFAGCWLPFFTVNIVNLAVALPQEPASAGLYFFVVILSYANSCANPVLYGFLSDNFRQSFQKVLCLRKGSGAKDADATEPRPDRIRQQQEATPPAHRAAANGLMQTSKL
In short: (§1)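 Human sst1 or sst5 receptor stably expressed in CHO-K1 cells. 20 µm cryostat sections of cell membrane pellets were used for receptor autoradiography. IC50 (nM) came from competitive radioligand displacement. Values are mean ± SEM when N ≥ 3; otherwise mean with single values.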

[5] = target: Somatostatin receptor type 2 (Homo sapiens, UniProt P30874); test: Inhibition of 125I-[Leu8,D-Trp22,Tyr25]SRIF-28 binding to human somatostatin receptor type 2
Chain of Somatostatin receptor type 2 (P30874 whole entry): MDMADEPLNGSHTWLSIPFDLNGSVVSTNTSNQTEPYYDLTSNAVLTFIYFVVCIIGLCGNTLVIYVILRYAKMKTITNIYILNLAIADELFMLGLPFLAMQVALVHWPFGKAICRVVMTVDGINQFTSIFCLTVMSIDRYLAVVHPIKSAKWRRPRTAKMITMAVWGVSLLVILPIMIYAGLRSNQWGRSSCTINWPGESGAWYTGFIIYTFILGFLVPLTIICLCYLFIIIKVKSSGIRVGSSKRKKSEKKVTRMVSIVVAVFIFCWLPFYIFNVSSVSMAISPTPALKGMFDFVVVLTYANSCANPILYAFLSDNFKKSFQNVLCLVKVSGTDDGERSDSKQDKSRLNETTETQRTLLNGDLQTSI
In short: (§2)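 Human sst2 or sst3 receptor stably expressed in CCL39 cells. 20 µm cryostat sections of cell membrane pellets were used for autoradiographic binding. IC50 (nM) came from competitive displacement. Values are mean ± SEM when N ≥ 3; otherwise mean with single values.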

[6] = target: Somatostatin receptor type 1 (Homo sapiens, UniProt P30872); test: Inhibition of 125I-[Leu8,D-Trp22,Tyr25]SRIF-28 binding to human somatostatin receptor type 1; in short: as §1
Chain of Somatostatin receptor type 1 (P30872 whole entry): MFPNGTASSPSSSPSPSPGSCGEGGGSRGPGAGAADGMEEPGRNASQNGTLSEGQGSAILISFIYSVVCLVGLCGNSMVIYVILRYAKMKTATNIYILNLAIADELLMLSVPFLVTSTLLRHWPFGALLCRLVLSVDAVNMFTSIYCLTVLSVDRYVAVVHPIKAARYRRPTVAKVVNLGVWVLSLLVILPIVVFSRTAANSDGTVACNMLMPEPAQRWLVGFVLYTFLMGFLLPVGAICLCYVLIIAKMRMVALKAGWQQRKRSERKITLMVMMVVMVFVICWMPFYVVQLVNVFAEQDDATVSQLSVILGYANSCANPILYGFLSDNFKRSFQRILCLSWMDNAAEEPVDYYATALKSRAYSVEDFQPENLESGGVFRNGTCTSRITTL

[7] = target: Somatostatin receptor type 4 (Homo sapiens, UniProt P31391); test: Inhibition of 125I-[Leu8,D-Trp22,Tyr25]SRIF-28 binding to human somatostatin receptor type 4
Chain of Somatostatin receptor type 4 (P31391 whole entry): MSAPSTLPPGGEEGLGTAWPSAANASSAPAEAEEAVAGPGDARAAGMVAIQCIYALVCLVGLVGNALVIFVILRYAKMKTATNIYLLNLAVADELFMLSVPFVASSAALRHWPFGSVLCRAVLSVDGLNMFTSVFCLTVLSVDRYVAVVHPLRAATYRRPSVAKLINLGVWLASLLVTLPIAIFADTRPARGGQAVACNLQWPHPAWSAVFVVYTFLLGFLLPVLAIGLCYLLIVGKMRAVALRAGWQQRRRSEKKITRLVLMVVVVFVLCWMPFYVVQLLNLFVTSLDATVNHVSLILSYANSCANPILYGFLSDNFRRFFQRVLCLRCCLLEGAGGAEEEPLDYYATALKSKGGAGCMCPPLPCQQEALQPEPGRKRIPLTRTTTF

[8] = target: Somatostatin receptor type 3 (Homo sapiens, UniProt P32745); test: Inhibition of 125I-[Leu8,D-Trp22,Tyr25]SRIF-28 binding to human somatostatin receptor type 3; in short: as §2
Chain of Somatostatin receptor type 3 (P32745 whole entry): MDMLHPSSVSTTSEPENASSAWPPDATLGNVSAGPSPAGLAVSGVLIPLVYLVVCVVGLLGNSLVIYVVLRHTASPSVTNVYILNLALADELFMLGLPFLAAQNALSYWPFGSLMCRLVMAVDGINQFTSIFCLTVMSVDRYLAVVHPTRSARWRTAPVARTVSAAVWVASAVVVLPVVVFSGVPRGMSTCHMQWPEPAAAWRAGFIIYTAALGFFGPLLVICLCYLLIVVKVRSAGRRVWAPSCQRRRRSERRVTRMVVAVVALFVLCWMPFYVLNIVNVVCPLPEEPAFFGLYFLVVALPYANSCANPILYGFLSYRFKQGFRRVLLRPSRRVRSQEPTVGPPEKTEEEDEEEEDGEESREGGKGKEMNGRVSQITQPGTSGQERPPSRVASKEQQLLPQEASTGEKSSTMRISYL

C[C@@H](O)[C@@H]1NC(=O)[C@H](CCCCN)NC(=O)[C@@H](Cc2c[nH]c3ccccc23)NC(=O)[C@H](Cc2ccccc2)NC(=O)[C@H](Cc2ccccc2)NC(=O)[C@H](CCCCN)NC(=O)[C@@H](N)CSSC[C@@H](C(=O)O)NC(=O)[C@H](Cc2ccccc2)NC1=O
Relative potency (Rattus norvegicus [1]): 15 | Relative potency (Rattus norvegicus [2]): 115 | Relative potency (Rattus norvegicus [3]): 310

CC(C)NCc1ccc(C[C@@H]2NC(=O)[C@@H](Cc3c[nH]c4ccccc34)NC(=O)[C@H]3CCC(=O)NCC[C@H](NC(=O)[C@H]([C@@H](C)O)NC2=O)C(=O)N[C@@H]([C@@H](C)O)C(=O)N[C@@H](CO)C(=O)N[C@H](C(=O)O)CSSC[C@H](NC(=O)[C@@H](N)Cc2ccc(O)cc2)C(=O)N[C@@H](CCCCN)C(=O)N[C@@H](Cc2ccccc2)C(=O)N3)cc1
IC50 [4]: > 1000 nM | IC50 [5]: > 1000 nM | IC50 [6]: > 1000 nM | IC50 [7]: > 1000 nM | IC50 [8]: > 1000 nM

C[C@@H](O)[C@@H]1NC(=O)[C@H](CCCCN)NC(=O)[C@@H](Cc2c[nH]c3ccccc23)NC(=O)[C@H](Cc2ccccc2)NC(=O)[C@H](Cc2ccccc2)NC(=O)[C@H](CC(N)=O)NC(=O)[C@@H](N)CSSC[C@@H](C(=O)O)NC(=O)[C@H](Cc2ccccc2)NC1=O
Relative potency (Rattus norvegicus [1]): <1 | Relative potency (Rattus norvegicus [2]): <1 | Relative potency (Rattus norvegicus [3]): 72

CC(C)NCc1ccc(C[C@@H]2NC(=O)[C@@H](Cc3c[nH]c4ccccc34)NC(=O)[C@@H]3CCC(=O)NCCCC[C@H](NC(=O)[C@H]([C@@H](C)O)NC2=O)C(=O)N[C@@H]([C@@H](C)O)C(=O)N[C@@H](CO)C(=O)N[C@H](C(=O)O)CSSC[C@H](NC(=O)[C@@H](N)Cc2ccc(O)cc2)C(=O)N[C@@H](CCCCN)C(=O)N[C@@H](Cc2ccccc2)C(=O)N3)cc1
IC50 [4]: > 1000 nM | IC50 [5]: > 1000 nM | IC50 [6]: > 1000 nM | IC50 [7]: > 1000 nM | IC50 [8]: > 1000 nM

CC(C)NCc1ccc(C[C@@H]2NC(=O)[C@@H](Cc3c[nH]c4ccccc34)NC(=O)[C@@H]3CC(=O)NC[C@H](NC(=O)[C@H](Cc4ccccc4)NC(=O)[C@H]([C@@H](C)O)NC2=O)C(=O)N[C@@H](CO)C(=O)N[C@H](C(=O)O)CSSC[C@H](NC(=O)[C@@H](N)Cc2ccc(O)cc2)C(=O)N[C@@H](CCCCN)C(=O)N[C@@H](Cc2ccccc2)C(=O)N3)cc1
IC50 [4]: > 1000 nM | IC50 [5]: > 1000 nM | IC50 [6]: > 1000 nM | IC50 [7]: > 1000 nM | IC50 [8]: > 1000 nM

C[C@@H](O)[C@@H]1NC(=O)[C@H](CCCCN)NC(=O)[C@@H](Cc2c[nH]c3ccccc23)NC(=O)[C@H](Cc2ccccc2)NC(=O)[C@H](Cc2ccccc2)NC(=O)[C@@H](N)CSSC[C@@H](C(=O)O)NC1=O
Relative potency (Rattus norvegicus [1]): 0.07 | Relative potency (Rattus norvegicus [2]): <1 | Relative potency (Rattus norvegicus [3]): <1

CC(C)NCc1ccc(C[C@@H]2NC(=O)[C@@H](Cc3c[nH]c4ccccc34)NC(=O)[C@H]3CCC(=O)NCC[C@@H](NC(=O)[C@H]([C@@H](C)O)NC2=O)C(=O)N[C@@H]([C@@H](C)O)C(=O)N[C@@H](CO)C(=O)N[C@H](C(=O)O)CSSC[C@H](NC(=O)[C@@H](N)Cc2ccc(O)cc2)C(=O)N[C@@H](CCCCN)C(=O)N[C@@H](Cc2ccccc2)C(=O)N3)cc1
IC50 [4]: > 1000 nM | IC50 [5]: > 1000 nM | IC50 [6]: > 1000 nM | IC50 [7]: > 1000 nM | IC50 [8]: > 1000 nM

CC(C)NCc1ccc(C[C@@H]2NC(=O)[C@@H](Cc3c[nH]c4ccccc34)NC(=O)[C@@H]3CCC(=O)NCC(=O)NCC[C@H](NC(=O)[C@H](Cc4ccccc4)NC(=O)[C@H]([C@@H](C)O)NC2=O)C(=O)N[C@@H](CO)C(=O)N[C@H](C(=O)O)CSSC[C@H](NC(=O)[C@@H](N)Cc2ccc(O)cc2)C(=O)N[C@@H](CCCCN)C(=O)N[C@@H](Cc2ccccc2)C(=O)N3)cc1
IC50 [4]: > 1000 nM | IC50 [5]: > 1000 nM | IC50 [6]: > 1000 nM | IC50 [7]: > 1000 nM | IC50 [8]: > 1000 nM

CC(C)NCc1ccc(C[C@@H]2NC(=O)[C@@H](Cc3c[nH]c4ccccc34)NC(=O)[C@@H]3CCC(=O)NCC[C@H](NC(=O)[C@H](Cc4ccccc4)NC(=O)[C@H]([C@@H](C)O)NC2=O)C(=O)N[C@@H](CO)C(=O)N[C@H](C(=O)O)CSSC[C@H](NC(=O)[C@@H](N)Cc2ccc(O)cc2)C(=O)N[C@@H](CCCCN)C(=O)N[C@@H](Cc2ccccc2)C(=O)N3)cc1
IC50 [4]: > 1000 nM | IC50 [5]: > 1000 nM | IC50 [6]: 241 nM | IC50 [7]: > 1000 nM | IC50 [8]: > 1000 nM

CC(C)NCc1ccc(C[C@@H]2NC(=O)[C@@H](Cc3c[nH]c4ccccc34)NC(=O)[C@@H]3CCC(=O)NCCCCC[C@H](NC(=O)[C@H](Cc4ccccc4)NC(=O)[C@H]([C@@H](C)O)NC2=O)C(=O)N[C@@H](CO)C(=O)N[C@H](C(=O)O)CSSC[C@H](NC(=O)[C@@H](N)Cc2ccc(O)cc2)C(=O)N[C@@H](CCCCN)C(=O)N[C@@H](Cc2ccccc2)C(=O)N3)cc1
IC50 [4]: > 1000 nM | IC50 [5]: > 1000 nM | IC50 [6]: 94 nM | IC50 [7]: > 1000 nM | IC50 [8]: > 1000 nM

C[C@@H](O)[C@@H]1NC(=O)[C@H](Cc2ccccc2)NC(=O)[C@H]([C@@H](C)O)NC(=O)[C@H](CCCCN)NC(=O)[C@@H](Cc2c[nH]c3ccccc23)NC(=O)[C@H](Cc2ccccc2)NC(=O)[C@H](Cc2ccccc2)NC(=O)[C@H](CC(N)=O)NC(=O)[C@@H](N)CSSC[C@@H](C(=O)O)NC1=O
Relative potency (Rattus norvegicus [1]): 8 | Relative potency (Rattus norvegicus [3]): 75

CC(C)NCc1ccc(C[C@@H]2NC(=O)[C@@H](Cc3c[nH]c4ccccc34)NC(=O)[C@@H]3CCC(=O)NCCCCCC[C@H](NC(=O)[C@H](Cc4ccccc4)NC(=O)[C@H]([C@@H](C)O)NC2=O)C(=O)N[C@@H](CO)C(=O)N[C@H](C(=O)O)CSSC[C@H](NC(=O)[C@@H](N)Cc2ccc(O)cc2)C(=O)N[C@@H](CCCCN)C(=O)N[C@@H](Cc2ccccc2)C(=O)N3)cc1
IC50 [4]: > 1000 nM | IC50 [5]: > 1000 nM | IC50 [6]: 16 nM | IC50 [7]: > 1000 nM | IC50 [8]: > 1000 nM

CC(C)NCc1ccc(C[C@@H]2NC(=O)[C@@H](Cc3c[nH]c4ccccc34)NC(=O)[C@@H]3CCC(=O)NCCCC[C@H](NC(=O)[C@H](Cc4ccccc4)NC(=O)[C@H]([C@@H](C)O)NC2=O)C(=O)N[C@@H](CO)C(=O)N[C@H](C(=O)O)CSSC[C@H](NC(=O)[C@@H](N)Cc2ccc(O)cc2)C(=O)N[C@@H](CCCCN)C(=O)N[C@@H](Cc2ccccc2)C(=O)N3)cc1
IC50 [4]: > 1000 nM | IC50 [5]: > 1000 nM | IC50 [6]: 53 nM | IC50 [7]: > 1000 nM | IC50 [8]: > 1000 nM

CC(C)NCc1ccc(C[C@@H]2NC(=O)[C@@H](Cc3c[nH]c4ccccc34)NC(=O)[C@@H]3CCC(=O)NCCCCC[C@@H](NC(=O)[C@H](Cc4ccccc4)NC(=O)[C@H]([C@@H](C)O)NC2=O)C(=O)N[C@@H](CO)C(=O)N[C@H](C(=O)O)CSSC[C@H](NC(=O)[C@@H](N)Cc2ccc(O)cc2)C(=O)N[C@@H](CCCCN)C(=O)N[C@@H](Cc2ccccc2)C(=O)N3)cc1
IC50 [4]: > 1000 nM | IC50 [5]: > 1000 nM | IC50 [6]: 782 nM | IC50 [7]: 99 nM | IC50 [8]: > 1000 nM

C[C@@H](O)[C@@H]1NC(=O)[C@H](Cc2ccccc2)NC(=O)[C@H]([C@@H](C)O)NC(=O)[C@H](CCCCN)NC(=O)[C@@H](Cc2c[nH]c3ccccc23)NC(=O)[C@H](Cc2ccccc2)NC(=O)[C@H](Cc2ccccc2)NC(=O)[C@@H](N)CSSC[C@@H](C(=O)O)NC(=O)[C@H](CO)NC1=O
Relative potency (Rattus norvegicus [1]): 110 | Relative potency (Rattus norvegicus [2]): <1 | Relative potency (Rattus norvegicus [3]): 700

CC(C)NCc1ccc(C[C@@H]2NC(=O)[C@@H](Cc3c[nH]c4ccccc34)NC(=O)[C@@H]3CC(=O)NCCC[C@H](NC(=O)[C@H](Cc4ccccc4)NC(=O)[C@H]([C@@H](C)O)NC2=O)C(=O)N[C@@H](CO)C(=O)N[C@H](C(=O)O)CSSC[C@H](NC(=O)[C@@H](N)Cc2ccc(O)cc2)C(=O)N[C@@H](CCCCN)C(=O)N[C@@H](Cc2ccccc2)C(=O)N3)cc1
IC50 [4]: > 1000 nM | IC50 [5]: > 1000 nM | IC50 [6]: > 1000 nM | IC50 [7]: > 1000 nM | IC50 [8]: > 1000 nM

CC(C)NCc1ccc(C[C@@H]2NC(=O)[C@@H](Cc3c[nH]c4ccccc34)NC(=O)[C@@H]3CCC(=O)NCC[C@H](NC(=O)[C@H]([C@@H](C)O)NC2=O)C(=O)N[C@@H]([C@@H](C)O)C(=O)N[C@@H](CO)C(=O)N[C@H](C(=O)O)CSSC[C@H](NC(=O)[C@@H](N)Cc2ccc(O)cc2)C(=O)N[C@@H](CCCCN)C(=O)N[C@@H](Cc2ccccc2)C(=O)N3)cc1
IC50 [4]: > 1000 nM | IC50 [5]: > 1000 nM | IC50 [6]: > 1000 nM | IC50 [7]: > 1000 nM | IC50 [8]: > 1000 nM

CC(C)NCc1ccc(C[C@@H]2NC(=O)[C@@H](Cc3c[nH]c4ccccc34)NC(=O)[C@@H]3CCC(=O)NCCC[C@H](NC(=O)[C@H](Cc4ccccc4)NC(=O)[C@H]([C@@H](C)O)NC2=O)C(=O)N[C@@H](CO)C(=O)N[C@H](C(=O)O)CSSC[C@H](NC(=O)[C@@H](N)Cc2ccc(O)cc2)C(=O)N[C@@H](CCCCN)C(=O)N[C@@H](Cc2ccccc2)C(=O)N3)cc1
IC50 [4]: > 1000 nM | IC50 [5]: > 1000 nM | IC50 [6]: 554 nM | IC50 [7]: > 1000 nM | IC50 [8]: > 1000 nM

CC(C)NCc1ccc(C[C@@H]2NC(=O)[C@@H](Cc3c[nH]c4ccccc34)NC(=O)[C@@H]3CCC(=O)NCCCCCC[C@@H](NC(=O)[C@H](Cc4ccccc4)NC(=O)[C@H]([C@@H](C)O)NC2=O)C(=O)N[C@@H](CO)C(=O)N[C@H](C(=O)O)CSSC[C@H](NC(=O)[C@@H](N)Cc2ccc(O)cc2)C(=O)N[C@@H](CCCCN)C(=O)N[C@@H](Cc2ccccc2)C(=O)N3)cc1
IC50 [4]: > 1000 nM | IC50 [5]: > 1000 nM | IC50 [6]: 204 nM | IC50 [7]: > 1000 nM | IC50 [8]: 772 nM
